Reference: ChEMBL document CHEMBL1153467, “Synthesis and biological evaluation of imidazole derivatives as novel NOP/ORL1 receptor antagonists: exploration and optimization of alternative pyrazole structure” (Bioorg Med Chem Lett, 2009)

Tests used:
[1] = molecular target: Voltage-gated inwardly rectifying potassium channel KCNH2 (Homo sapiens, UniProt Q12809); test: Displacement of [35S]MK499 from human ERG expressed in HEK293 cells overexpressing Ikr channel protein; assay type: cell-based
[2] = Half life in rat at 1 mg/kg, iv; assay type: ADME, organism-based; design: dose 1 mg/kg, route intravenous; settings: in vivo
[3] = Oral bioavailability in rat at 3 mg/kg; assay type: ADME, organism-based; settings: in vivo
[4] = Metabolic stability in rat liver microsomes at 1 uM after 30 mins; assay type: ADME, Microsome; settings: read-out: Stability
Procedure, shortened: (§1)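 Parent compound at 1 μM was incubated with human or rat liver microsomes (0.25 mg protein/ml) for 30 min at 37 °C; stability was read out as % parent remaining.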

Nociceptin receptor [5] = molecular target: T1, Nociceptin receptor (Homo sapiens, UniProt P41146); test: Displacement of [125I]Tyr14-nociceptin from human ORL1 receptor expressed in CHO cells; assay type: cell-based
T1 sequence (P41146 whole entry): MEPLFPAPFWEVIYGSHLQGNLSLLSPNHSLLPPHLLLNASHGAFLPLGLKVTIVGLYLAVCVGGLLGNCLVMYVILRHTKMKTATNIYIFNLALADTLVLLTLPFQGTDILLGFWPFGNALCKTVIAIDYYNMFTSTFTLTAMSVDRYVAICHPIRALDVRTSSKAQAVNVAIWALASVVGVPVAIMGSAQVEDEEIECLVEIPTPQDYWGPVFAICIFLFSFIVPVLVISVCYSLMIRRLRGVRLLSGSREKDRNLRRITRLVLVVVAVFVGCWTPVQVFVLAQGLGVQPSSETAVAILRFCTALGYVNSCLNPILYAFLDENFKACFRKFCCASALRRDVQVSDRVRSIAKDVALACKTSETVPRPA
Procedure, shortened: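 Competition binding to human ORL1 receptors transfected into CHO cells, with [¹²⁵I][Tyr¹⁴]nociceptin as radioligand; values given as IC₅₀.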

Nociceptin receptor [6] = molecular target: T1, Nociceptin receptor; test: Antagonist activity at human cloned ORL1 receptor expressed in CHO cells assessed as inhibition of nociceptin/orphanin FQ-stimulated [35S]GTPgammaS binding; assay type: functional, cell-based
Procedure, shortened: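 Functional antagonism measured by stimulation of [³⁵S]GTPγS binding to membranes from CHO cells expressing ORL1, run per an earlier published protocol.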

[7] = Clearance in rat at 1 mg/kg, iv; assay type: ADME, organism-based; design: dose 1 mg/kg, route intravenous; settings: in vivo
MDR1 (human) = test: Apparent permeability across pig L-MDR1 cells overexpressing human MDR1; assay type: ADME, cell-based, Sus scrofa; settings: LLC-PK1
Procedure, shortened: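 P-gp transporter efflux assay: apparent permeability (Papp) reported in 10⁻⁶ cm/s; efflux expressed as the B–A/A–B ratio, with ratio accuracy considered compromised when Papp <10.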

[8] = Efflux ratio of permeability from basolateral to apical side over apical to basolateral side in pig L-MDR1 cells overexpressing human MDR1
[9] = Metabolic stability in human liver microsomes at 1 uM after 30 mins; assay type: ADME, Microsome; settings: read-out: Stability; procedure, shortened: as §1
Nociceptin receptor [10] = molecular target: T1, Nociceptin receptor; test: Displacement of [125I]Tyr14-nociceptin from human ORL1 receptor expressed in CHO cells at 1 uM; assay type: cell-based
Procedure, shortened: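 Same radioligand displacement at human ORL1 in CHO cells ([¹²⁵I][Tyr¹⁴]nociceptin), but reported as % inhibition of binding at a single 1 μM test concentration.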

Sequence of Voltage-gated inwardly rectifying potassium channel KCNH2 (Q12809 whole entry): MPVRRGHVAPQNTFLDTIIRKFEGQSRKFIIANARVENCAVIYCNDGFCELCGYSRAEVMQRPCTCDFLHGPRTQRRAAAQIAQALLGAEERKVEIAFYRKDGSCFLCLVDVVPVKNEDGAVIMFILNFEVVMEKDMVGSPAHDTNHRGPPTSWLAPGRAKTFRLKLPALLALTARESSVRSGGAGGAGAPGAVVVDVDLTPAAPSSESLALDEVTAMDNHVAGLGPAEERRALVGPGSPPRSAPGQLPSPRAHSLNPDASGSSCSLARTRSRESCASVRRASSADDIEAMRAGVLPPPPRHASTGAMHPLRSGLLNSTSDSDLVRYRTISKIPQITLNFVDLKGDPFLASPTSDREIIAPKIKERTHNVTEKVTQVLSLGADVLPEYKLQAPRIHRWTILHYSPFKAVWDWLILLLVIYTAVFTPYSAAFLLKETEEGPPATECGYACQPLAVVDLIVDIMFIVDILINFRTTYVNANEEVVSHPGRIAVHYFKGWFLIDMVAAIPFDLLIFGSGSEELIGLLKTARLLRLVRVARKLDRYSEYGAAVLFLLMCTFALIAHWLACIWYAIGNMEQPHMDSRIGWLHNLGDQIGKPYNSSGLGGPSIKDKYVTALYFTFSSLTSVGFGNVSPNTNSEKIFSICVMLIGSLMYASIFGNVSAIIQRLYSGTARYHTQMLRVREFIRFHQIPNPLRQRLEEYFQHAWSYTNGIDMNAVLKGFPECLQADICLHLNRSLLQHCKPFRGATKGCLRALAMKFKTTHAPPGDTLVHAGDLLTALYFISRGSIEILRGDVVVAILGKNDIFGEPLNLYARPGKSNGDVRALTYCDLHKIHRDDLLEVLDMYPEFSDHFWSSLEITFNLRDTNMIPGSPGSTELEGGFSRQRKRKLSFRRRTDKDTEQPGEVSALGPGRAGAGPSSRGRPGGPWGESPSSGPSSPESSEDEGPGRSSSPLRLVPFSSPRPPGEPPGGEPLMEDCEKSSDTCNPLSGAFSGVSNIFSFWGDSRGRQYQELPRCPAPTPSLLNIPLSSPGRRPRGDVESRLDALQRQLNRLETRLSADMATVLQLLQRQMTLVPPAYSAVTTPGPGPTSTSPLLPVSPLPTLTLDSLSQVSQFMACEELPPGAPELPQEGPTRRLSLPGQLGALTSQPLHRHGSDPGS

SMILES | IC50 (Nociceptin receptor [5]) [nM] | inhibition (Nociceptin receptor [10]) [%] | further results
CCc1c(CN[C@H]2CC[C@@H](F)C2)nc(-c2ncccc2Cl)n1-c1ccc(C)nc1 | 3.2 | – | IC50 [1]: 15 µM; half-life [2]: 30 min; bioavailability [3]: 10%; remaining at 0.5 h, 1 µM [4]: 82%; IC50 (Nociceptin receptor [6]): 2.3 nM; clearance [7]: 114 mL/min/kg; Papp (MDR1 (human)): 20.6 ×10⁻⁶ cm/s; Ratio [8]: 19.7; remaining at 0.5 h, 1 µM [9]: 85%
CC(C)(C)n1c(CNC2CCCC2)nc(-c2ccc(Cl)cc2Cl)c1-c1ccc(Cl)cc1 | > 1000 | 26 | –
Clc1ccc(-c2cc(CNC3CCCC3)nn2-c2ccc(Cl)cc2Cl)cc1 | 130 | – | –
Cn1c(CNC2CCCC2)nnc1-c1cc(F)cc(F)c1 | > 1000 | 19 | –
Cn1c(CNC2CCCC2)nc(-c2ccc(Cl)cc2Cl)c1-c1ccc(Cl)cc1 | 520 | – | –
Cc1c(CNC2CCCC2)nnn1-c1ccc(F)c(F)c1 | > 1000 | 40 | –
Cc1nc(CNC2CCCC2)n(C(C)C)c1-c1ccc(Cl)cc1 | 11 | – | IC50 [1]: 3.2 µM; Papp (MDR1 (human)): 18.2 ×10⁻⁶ cm/s; Ratio [8]: 1
CCn1c(CNC2CCCC2)nc(-c2ccc(Cl)cc2Cl)c1-c1ccc(Cl)cc1 | 160 | – | –
Cc1c(CNC2CCCC2)cc(-c2ccc(Cl)cc2Cl)n1-c1ccc(Cl)cc1 | 200 | – | –
FCCn1c(CNC2CCCC2)nc(-c2ccc(Cl)cc2Cl)c1-c1ccc(Cl)cc1 | 160 | – | –
FC(F)Cn1c(CNC2CCCC2)nc(-c2ccc(Cl)cc2Cl)c1-c1ccc(Cl)cc1 | 500 | – | –
FCC(CF)n1c(CNC2CCCC2)nc(-c2ccc(Cl)cc2Cl)c1-c1ccc(Cl)cc1 | 96 | – | –
CCC(CC)n1c(CNC2CCCC2)nc(-c2ccc(Cl)cc2Cl)c1-c1ccc(Cl)cc1 | 160 | – | –
Cc1c(CNC2CCCC2)nc(-c2ccc(Cl)cc2Cl)n1-c1ccc(Cl)cc1 | 28 | – | –
CC(C)n1c(CNC2CCCC2)nc(-c2ccc(Cl)cc2Cl)c1-c1ccc(Cl)cc1 | 33 | – | –
Cc1ccc(-n2c(-c3ncccc3Cl)nc(CN[C@H]3CC[C@@H](F)C3)c2C(C)C)cn1 | 1.4 | – | IC50 [1]: 15 µM; IC50 (Nociceptin receptor [6]): 2.3 nM; Papp (MDR1 (human)): 24.1 ×10⁻⁶ cm/s; Ratio [8]: 21.8
Cn1c(CNC2CCCC2)nc(-c2ccc(Cl)cc2)c1-c1ccc(Cl)cc1Cl | 850 | – | –

SMILES | IC50 (Nociceptin receptor [5]) [nM] | inhibition (Nociceptin receptor [10]) [%] | further results
Clc1ccc(-c2c(-c3ccc(Cl)cc3Cl)nc(CNC3CCCC3)n2C2CC2)cc1 | 190 | – | –
Cc1ccc(-n2c(-c3ncccc3Cl)nc(CNC3CCCC3)c2C)cn1 | 26 | – | –
Clc1ccc(-c2oc(CNC3CCCC3)nc2-c2ccc(Cl)cc2Cl)cc1 | > 1000 | 28 | –
Clc1ccc(-c2c(-c3ccc(Cl)cc3Cl)nc(CNC3CCCC3)n2C2CCC2)cc1 | 530 | – | –
Cc1ccc(-n2c(-c3ncccc3Cl)nc(CNC3CCCC3)c2C(C)C)cn1 | 4.7 | – | IC50 [1]: 9.9 µM; IC50 (Nociceptin receptor [6]): 9.6 nM; Papp (MDR1 (human)): 25 ×10⁻⁶ cm/s; Ratio [8]: 22.9
Clc1ccc(-c2nc(CNC3CCCC3)cn2-c2ccc(Cl)cc2Cl)cc1 | 620 | – | –
Cc1c(CNC2CCCC2)oc(-c2ccc(Cl)cc2Cl)c1-c1ccc(Cl)cc1 | > 1000 | 25 | –
Cc1nn(-c2ccccc2)c(C)c1CNC1CCCC1 | > 1000 | 44 | –
COCCc1nc(CN[C@H]2CC[C@@H](F)C2)n(C(C)C)c1-c1ccc(Cl)cc1 | 7.6 | – | IC50 (Nociceptin receptor [6]): 5.6 nM; Papp (MDR1 (human)): 28.6 ×10⁻⁶ cm/s
Clc1ccc(-c2sc(CNC3CCCC3)nc2-c2ccc(Cl)cc2Cl)cc1 | > 1000 | 7 | –
Clc1ccc(-c2c(-c3ccc(Cl)cc3Cl)nc(CNC3CCCC3)n2C2CCCC2)cc1 | > 1000 | 43 | –
Clc1ccc(-c2nc(CNC3CCCC3)nn2-c2ccc(Cl)cc2Cl)cc1 | > 1000 | 48 | –
FC(F)(F)Cn1c(CNC2CCCC2)nc(-c2ccc(Cl)cc2Cl)c1-c1ccc(Cl)cc1 | > 1000 | 32 | –
Cc1nc(CN[C@H]2CC[C@@H](F)C2)c(C(C)C)n1-c1cc(F)cc(F)c1 | 8.6 | – | IC50 [1]: 34 µM; IC50 (Nociceptin receptor [6]): 4.5 nM; Papp (MDR1 (human)): 34 ×10⁻⁶ cm/s; Ratio [8]: 3.2
Cc1ccc(-n2c(-c3ncccc3Cl)nc(CN[C@H]3CC[C@@H](F)C3)c2C)cn1 | 9.1 | – | IC50 (Nociceptin receptor [6]): 3.7 nM; Papp (MDR1 (human)): 16.8 ×10⁻⁶ cm/s
Clc1ccc(-c2c(-c3ccc(Cl)cc3Cl)nc(CNC3CCCC3)n2C2CCCCC2)cc1 | > 1000 | 48 | –
CC(C)Cn1c(CNC2CCCC2)nc(-c2ccc(Cl)cc2Cl)c1-c1ccc(Cl)cc1 | 540 | – | –
